# Most compounds without a hit are left out; they make up all but 8.4% or so of the library.
# tolC growth inh = E. coli tolC mutant growth inhibition; E. coli BW25113 tolC mutant growth, OD615; AID 573; 2.2% of 65,000 active; growth inhibition, % at 10 µM (by protocol);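 active = growth inhibition at or above a cutoff equal to the mean over every tested compound plus 3 SD, cut at about 60% in these data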;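 note: growth measured after 20 h incubation at 37 °C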
#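 Signal: optical density read at 615 nm; Assay system: E. coli ΔtolC::kan strain BW25113; Times: 20 h incubation with compound, 37 °C; Dosing: 10 µM final, single dose.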
# Cav3 T inh = inhibitors of human Cav3.2 T-type calcium channel; O95180; Cav3.2-expressing cells, Fluo-4 calcium fluorescence FDSS; stronger effect = lower value; B-score at 10 µM; 4% of 100,000 active; AID 449739;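 active = single-dose well whose peak fluorescence ratio is a statistical outlier from its plate by either plate-standardised score or position-corrected B-score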
# Ecoli WT expand = blocks growth of wild type E. coli BW25113. 0.15% of 98,000 active. OD600 absorbance. AID 710. growth inhibition, % at 100 µM;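 active = growth inhibition above about 50% at one test dose, limit read from the data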;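 note: growth measured after 20 h incubation at 37 °C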
# PostGolgi ctrl = inhibits growth of the yeast control strain. efflux-deficient yeast background strain, growth absorbance A615, 16 h. inhibition, % at 10 µM. 5% of 98,000 active
# PostGolgi yeast = growth inhibition of a yeast mutant, post-Golgi transport screen; inhibition, % at 10 µM; post-Golgi transport phenotypic cell assay; 0.9% of 98,000 active; AID 739;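 note: yeast cells grown in 1536-well plates; yeast grown about 18 h at 30C before absorbance read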
# Hits are given with their value; n = inactive; x = no result given. Cut-off read from the data, not from the text of the source, unless noted: active = inhibition above about 30%; inactive = the rest.
SMILES,tolC growth inh,Cav3 T inh,Ecoli WT expand,PostGolgi ctrl,PostGolgi yeast
CN(CC(=O)Nc1ccccc1Br)Cc1nc2ccccc2c(=O)[nH]1,x,x,n,n,n
O=C(c1ccccc1)N1CCCCC(Sc2nnnn2-c2ccccc2)C1=O (stereo not drawn),n,n,x,x,x
c1cnc(SCCOc2ccc3c(c2)CCC3)nc1,x,n,n,n,n
CNC(=O)c1sccc1-n1cccc1,x,n,n,n,n
COc1cc(/C=C/C(=O)O)ccc1O,x,n,x,x,x
COC(=O)c1cccc(Oc2nc(N3CCOCC3)nc(N3CCOCC3)n2)c1,n,x,x,x,x
COC(=O)c1cccc(C(=O)Nc2ccc(F)cc2)n1,x,n,n,32,n
Cc1ccccc1NC(=S)NC(=O)CCc1ccccc1,x,-4,n,n,n
CCCCNc1oc(-c2cccs2)nc1S(=O)(=O)c1ccccc1,x,-3.3,n,n,n
Cc1ccc(C)c(NC(=S)NCc2ccc3c(c2)OCO3)c1,x,n,n,n,n
CCCCCc1c(C)nc(Nc2nc(C)c3cc(OC)ccc3n2)[nH]c1=O,x,-3.8,n,n,n
Cc1cccc(-n2nnc(C(=O)N3CCc4ccccc4C3)c2N)c1,n,-4.7,n,34,n
COc1ccc(-c2cc(-c3cc(F)ccc3O)[nH]n2)cc1OC,81,n,n,30,n
NC(=O)[C@H]1CC2(CC(c3cccc(NC(=O)COc4ccc(Cl)cc4)c3)=NO2)CN1C(=O)Cc1ccc([N+](=O)[O-])cc1 (stereo partly drawn),x,n,x,x,x
Cc1ccc(S(=O)(=O)Nc2ccnc3ccccc23)cc1,x,n,n,n,n
COc1cc(C)ccc1OCCCCN1CC(C)OC(C)C1 (stereo not drawn),x,n,n,33,60
CCOCCCNC(=O)c1ccc(CS(=O)(=O)Cc2ccc(C)cc2)o1,n,x,n,n,n
CCOC(=O)C1=C(C)NC(=S)N(C(C)=O)C1c1ccc(Cl)cc1 (stereo not drawn),x,-5.5,x,x,x
COc1ccc(C2CC(=O)Nc3ccccc3S2(=O)=O)cc1OC (stereo not drawn),n,n,n,n,n
CCC(C)c1nc2c(c(N3CCC3=O)c1-c1ccccc1)CCCC2 (stereo not drawn),x,n,x,x,x
O=C1c2ccccc2C(=O)C1c1nccc2ccccc12,n,n,n,61,n
COc1ccc(C(=O)CSc2nnc(-c3ccccn3)n2Cc2ccco2)cc1,n,n,n,35,n
CCOC(=O)c1c(CN2CCN(C)CC2)oc2ccc(OC)cc12,n,n,n,n,n
Cc1ccc(/C(N)=N/OC(=O)c2cc(-c3ccccc3)nc3ccccc23)cc1,x,n,n,31,n
CN(C)c1ccnc(Oc2ccc(C(C)(C)C)cc2)c1C#N,x,n,n,n,n
SMILES,tolC growth inh,Cav3 T inh,Ecoli WT expand,PostGolgi ctrl,PostGolgi yeast
CC1CCN(S(=O)(=O)c2ccc3[nH]c(=O)cc(C(=O)O)c3c2)CC1,n,n,n,31.1,n
O=C(c1noc2c1CCc1ccccc1-2)N1CCOCC1,n,n,n,n,n
C=CCSc1nnc2nc3c(nn12)c1cc(C)ccc1n3CC=C,n,n,n,n,n
O=C1c2cnc3nc(SCc4ccc(Cl)cc4)nn3c2CC2c3ccccc3CCN12 (stereo not drawn),x,-6.3,n,35,n
Cc1nc2c(c(=O)n1CC1CCCO1)c1nc3ccccc3nc1n2CCC(C)C (stereo not drawn),n,x,x,x,x
Cc1ccccc1OCc1nc2ccccc2c(=O)n1NC(=O)c1ccco1,n,n,n,n,n
Cc1noc(C)c1S(=O)(=O)N(CC(=O)N1CCCCCC1)c1ccc(C(C)C)cc1,n,-4.1,n,31.7,n
Cn1c(=O)c2c(nc(CN3CCN(c4ccc(F)cc4)CC3)n2Cc2ccccc2F)n(C)c1=O,n,n,n,n,n
COc1ccc2cc3cc(C(=O)Nc4ccccc4N4CCN(C)CC4)oc3nc2c1,n,n,n,n,n
COc1ccc(Nc2nc3ccccc3nc2C)cc1,n,-3.8,n,n,n
Cc1cc(C(=O)CN2C(=O)c3ccccc3C2=O)c(C)n1Cc1cccs1,n,n,x,x,x
CC1(C)CC(NC(=O)CCC2CCCC2)CC(C)(C)N1,n,n,n,39.8,n
CCc1cc2c(-c3ccccc3)cc(=O)oc2c(CN2CCOCC2)c1O,n,-8.7,n,n,n
O=C(NCc1ccco1)C(c1cccs1)N(C(=O)Cc1cccs1)c1ccccc1 (stereo not drawn),n,n,n,n,38
COC(=O)Nc1ccc(S(=O)(=O)N2CCCCC2)cc1,x,n,n,n,n
CCC1=C2CC[C@H]3C(=O)NC(=O)[C@H]3[C@H]2[C@@]2(Cc3ccccc3)C(=NCC(=O)OC)OC(=O)N2C1=O,x,n,x,x,x
Cc1ccccc1CSCCNC(=O)CCSc1ccccc1,x,-6.1,n,n,n
CCN(CC)C(=O)N1CCc2ccccc2C1CN1C(=O)c2ccccc2C1=O (stereo not drawn),x,-4.2,x,x,x
CCOC(=O)C1(C)NC(c2ccc(OC)cc2OC)C2C(=O)N(c3cccc(OC)c3)C(=O)C21 (stereo not drawn),n,x,n,n,n
Cc1ccccc1NC(=S)NCCC(c1ccccc1)c1ccccc1,x,-4.4,n,n,n
O=C(CSCc1nc2ccccc2[nH]1)N1CCN(c2cccc(Cl)c2)CC1,n,-3.5,n,n,n
Cc1cccc(Cn2c(SCC(=O)Nc3ccccc3)nc3c2c(=O)[nH]c(=O)n3C)c1,n,n,n,n,n
CC1C/C(=N\NC(=S)NCc2ccccc2)CC(C)(C)C1 (stereo not drawn),x,-4.4,n,n,n
COc1cc(OC)cc(-c2nnc(Nc3nc4c(F)cccc4s3)o2)c1,n,n,n,n,n
COC(=O)N1CCN(c2ccc(Cl)c(Cl)c2)CC1,n,n,n,n,n
SMILES,tolC growth inh,Cav3 T inh,Ecoli WT expand,PostGolgi ctrl,PostGolgi yeast
Cc1nc(Nc2ccc(F)cc2)[nH]c(=O)c1CCC(C)C,n,-5.6,n,32,n
Clc1ccc(Nc2nc(NCCN3CCOCC3)nc(N3CCOCC3)n2)cc1,n,n,n,n,n
CCC1=C(OC(=O)N(CC)CC)N2C(=O)OC(=NCC(=O)OC)[C@]2(Cc2ccccc2)[C@H]2C1=CC[C@H]1C(=O)N(CC(=O)OC)C(=O)[C@H]12,x,n,x,x,x
CCOC(=O)N1CCN(C(=O)c2ccccc2Oc2ccccc2)CC1,n,x,n,n,n
COc1ccc(CCC(=O)N2CCN(S(=O)(=O)c3ccc4ccccc4c3)CC2)cc1,x,n,n,36.7,n
Cc1ccc(C(=O)OCc2ccc3c(c2)OCO3)cc1S(=O)(=O)N1CCCCC1,x,-4.1,n,n,n
Cc1cc(C)cc(C(=O)O/N=C(\N)c2ccc(Br)cc2)c1,x,n,n,30,n
CCCCCCn1c(C(C)NC(=O)c2ccco2)nc2ccccc21 (stereo not drawn),n,-10,n,n,n
Cc1cc(C(=O)CSc2ccc(F)cc2)cc(C)c1OC(=S)N(C)C,x,n,n,n,n
Cn1nc(C(F)(F)F)c(C#N)c1N1CCN(c2ccccc2)CC1,x,n,n,71.7,n
CCCc1nnc(NC(=O)Cn2cnc3ccccc3c2=O)s1,x,n,n,n,n
CCCNS(=O)(=O)c1ccc(CCC(=O)Nc2cc(Cl)ccc2Oc2ccccc2)cc1,x,-7,x,x,x
Cc1ccc(C(C)NC(=O)/C(C#N)=C\c2c(C)[nH]c3ccccc23)cc1 (stereo not drawn),x,n,n,59,n
O=C(O)CCCC(=O)N1CCc2cc(S(=O)(=O)N3CCc4ccccc43)ccc21,75,n,n,n,n
Clc1ccc(CSc2ncccn2)cc1,n,n,n,n,n
